Measured values reported in ChEMBL document CHEMBL1122773 (1984).
In brackets after ≈: the same amount, converted by molar mass.

Tests used:
[1] = tested on: Mus musculus; assay: Bioactivity in blood, in Bacteroides fragilis infected mice following subcutaneous dose of 200 mg/kg after 15 mins of bleeding; format: functional
Method in brief: (§1)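 On day 7 post-infection, groups of five mice were given a single 200 mg/kg subcutaneous dose and killed at set times. Blood was taken by cardiac puncture and abscesses were excised. Activity was measured by standard microbiological assay.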

[2] = tested on: Mus musculus; assay: Bioactivity in blood, in Bacteroides fragilis infected mice following subcutaneous dose of 200 mg/kg after 360 mins of bleeding; format: functional; method in brief: as §1
[3] = tested on: Cutibacterium acnes; assay: In vitro antibacterial activity against the anaerobic Propionibacterium acnes(Strain UC no.6575); format: functional
Method in brief: (§2)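 Agar dilution with serial twofold drug dilutions in Schaedler broth mixed into molten Wilkens-Chalgren agar. Plates prereduced 3 h under 85% N2/10% H2/5% CO2. Strains grown 48 h on Schaedler agar, suspended to 0.5 McFarland, and 0.001 mL spotted by replicator. All steps done anaerobically. Incubation 48 h at 37 °C. MIC is the least drug inhibiting growth; a faint film or fewer than three colonies scored negative.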

[4] = tested on: Staphylococcus aureus; assay: In vitro antibacterial activity against the aerobic Staphylococcus aureus (Strain UC no.6689); format: functional
Method in brief: (§3)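 Broth microdilution in brain/heart infusion broth with twofold drug dilutions. Inoculum was a standardized suspension giving 10⁵ viable cells/mL final. Plates were incubated 20 h at 37 °C. MIC (mcg/mL) = lowest concentration with no visible growth.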

[5] = tested on: Mus musculus; assay: Bioactivity in abscess, in Bacteroides fragilis infected mice following subcutaneous dose of 200 mg/kg after 45 mins of bleeding; format: functional; method in brief: as §1
[6] = tested on: Mus musculus; assay: Bioactivity in abscess, in Bacteroides fragilis infected mice following subcutaneous dose of 200 mg/kg after 30 mins of bleeding; format: functional; method in brief: as §1
[7] = tested on: Staphylococcus aureus; assay: In vitro antibacterial activity against the aerobic Staphylococcus aureus (Strain UC no.570); format: functional; method in brief: as §3
[8] = tested on: Mus musculus; assay: Bioactivity in blood, in Bacteroides fragilis infected mice following subcutaneous dose of 200 mg/kg after 120 mins of bleeding; format: functional; method in brief: as §1
[9] = tested on: Staphylococcus aureus; assay: In vitro antibacterial activity against the aerobic Staphylococcus aureus (Strain UC no.6675); format: functional; method in brief: as §3
[10] = tested on: Clostridium cadaveris; assay: In vitro antibacterial activity against the anaerobic Clostridium cadaveris (Strain UC no.6510); format: functional; method in brief: as §2
[11] = tested on: Mus musculus; assay: Bioactivity in blood, in Bacteroides fragilis infected mice following subcutaneous dose of 200 mg/kg after 90 mins of bleeding; format: functional; method in brief: as §1
[12] = tested on: Staphylococcus aureus; assay: In vitro antibacterial activity for minimum inhibition concentration (MIC) required to inhibit growth of Staphylococcus aureus; format: functional
Method in brief: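 Broth microdilution in brain/heart infusion broth, inoculated with a standardized suspension to a final 10^5 viable cells/mL. Incubation 20 h at 37 °C. MIC read as the lowest concentration preventing visible growth.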

[13] = tested on: Mus musculus; assay: Bioactivity in blood, in Bacteroides fragilis infected mice following subcutaneous dose of 200 mg/kg after 60 mins of bleeding; format: functional; method in brief: as §1
[14] = tested on: Staphylococcus aureus; assay: In vitro antibacterial activity against the aerobic Staphylococcus aureus (Strain UC no.6695); format: functional; method in brief: as §3
[15] = tested on: Escherichia coli; assay: In vitro antibacterial activity against the aerobic Escherichia coli (Strain UC no.45); format: functional; method in brief: as §3
[16] = tested on: Mus musculus; assay: Bioactivity in abscess, in Bacteroides fragilis infected mice following subcutaneous dose of 200 mg/kg after 120 mins of bleeding; format: functional; method in brief: as §1
[17] = tested on: Staphylococcus aureus; assay: In vitro antibacterial activity against the aerobic Staphylococcus aureus (Strain UC no.746); format: functional; method in brief: as §3
[18] = tested on: Mus musculus; assay: Bioactivity in abscess, in Bacteroides fragilis infected mice following subcutaneous dose of 200 mg/kg after 150 mins of bleeding; format: functional; method in brief: as §1
[19] = tested on: Klebsiella pneumoniae; assay: In vitro antibacterial activity against the aerobic Klebsiella pneumoniae (Strain UC no.58); format: functional; method in brief: as §3
[20] = In vitro antibacterial activity against the aerobic […] (Strain UC no.153); format: functional; method in brief: as §3
[21] = tested on: Mus musculus; assay: Bioactivity in abscess, in Bacteroides fragilis infected mice following subcutaneous dose of 200 mg/kg after 15 mins of bleeding; format: functional; method in brief: as §1
[22] = tested on: Staphylococcus aureus; assay: In vitro antibacterial activity against the aerobic Staphylococcus aureus (Strain UC no.6692); format: functional; method in brief: as §3
[23] = tested on: Peptoniphilus asaccharolyticus; assay: In vitro antibacterial activity against the anaerobic Peptoccus aerogenes (Strain UC no.6319); format: functional; method in brief: as §2
[24] = In vitro antibacterial activity against the aerobic Salmonella schottmuelleri (Strain UC no.126); format: functional; method in brief: as §3
[25] = tested on: Staphylococcus aureus; assay: In vitro antibacterial activity against the aerobic Staphylococcus aureus (Strain UC no.6688); format: functional; method in brief: as §3
[26] = tested on: Staphylococcus aureus; assay: In vitro antibacterial activity against the aerobic Staphylococcus aureus (Strain UC no.571); format: functional; method in brief: as §3
[27] = tested on: Mus musculus; assay: Bioactivity in blood, in Bacteroides fragilis infected mice following subcutaneous dose of 200 mg/kg after 30 mins of bleeding; format: functional; method in brief: as §1
[28] = tested on: Proteus vulgaris; assay: In vitro antibacterial activity against the aerobic Proteus vulgaris (Strain UC no.93); format: functional; method in brief: as §3
[29] = In vitro antibacterial activity against the aerobic […] (Strain UC no.871); format: functional; method in brief: as §3
[30] = tested on: Mus musculus; assay: Bioactivity in abscess, in Bacteroides fragilis infected mice following subcutaneous dose of 200 mg/kg after 360 mins of bleeding; format: functional; method in brief: as §1
[31] = tested on: Staphylococcus aureus; assay: In vitro antibacterial activity against the aerobic Staphylococcus aureus (Strain UC no.76); format: functional; method in brief: as §3
[32] = tested on: Mus musculus; assay: Bioactivity in abscess, in Bacteroides fragilis infected mice following subcutaneous dose of 200 mg/kg after 90 mins of bleeding; format: functional; method in brief: as §1
[33] = tested on: Mus musculus; assay: Bioactivity in blood, in Bacteroides fragilis infected mice following subcutaneous dose of 200 mg/kg after 45 mins of bleeding; format: functional; method in brief: as §1
[34] = tested on: Mus musculus; assay: Bioactivity in abscess, in Bacteroides fragilis infected mice following subcutaneous dose of 200 mg/kg after 60 mins of bleeding; format: functional; method in brief: as §1
[35] = tested on: Staphylococcus aureus; assay: In vitro antibacterial activity against the aerobic Staphylococcus aureus (Strain UC no.6696); format: functional; method in brief: as §3
[36] = tested on: Mus musculus; assay: Bioactivity in blood, in Bacteroides fragilis infected mice following subcutaneous dose of 200 mg/kg after 150 mins of bleeding; format: functional; method in brief: as §1
[37] = tested on: Streptococcus pyogenes; assay: In vitro antibacterial activity against the aerobic Streptococcus pyogenes (Strain UC no.152)
[38] = tested on: Staphylococcus aureus; assay: In vitro antibacterial activity against the aerobic Staphylococcus aureus (Strain UC no.6686); format: functional; method in brief: as §3
[39] = tested on: Staphylococcus aureus; assay: In vitro antibacterial activity against the aerobic Staphylococcus aureus (Strain UC no.6691); format: functional; method in brief: as §3
[40] = tested on: Pseudomonas aeruginosa; assay: In vitro antibacterial activity against the aerobic Pseudomonas aeruginosa (Strain UC no.95); format: functional; method in brief: as §3
[41] = tested on: Staphylococcus aureus; assay: In vitro antibacterial activity against the aerobic Staphylococcus aureus (Strain UC no.6693); format: functional; method in brief: as §3
[42] = tested on: Staphylococcus aureus; assay: In vitro antibacterial activity against the aerobic Staphylococcus aureus (Strain UC no.6694); format: functional; method in brief: as §3
[43] = In vitro antibacterial activity against the aerobic […] I(Strain UC no.41); format: functional; method in brief: as §3
[44] = tested on: Clostridium tetani; assay: In vitro antibacterial activity against the anaerobic Clostridium tetani(Strain UC no.6521); format: functional
Method in brief: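 Agar dilution under anaerobic conditions. Serial twofold drug dilutions in Schaedler broth were mixed with molten Wilkins-Chalgren agar. Plates were prereduced 3 h (85% N2, 10% H2, 5% CO2). Strains were grown 48 h on Schaedler agar, suspended to 0.5 McFarland, and 0.001 mL spotted by replicator. Incubation was anaerobic, 37 °C, 48 h.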

[45] = In vitro antibacterial activity against the aerobic […] III(Strain UC no.3213); format: functional; method in brief: as §3

CCC[C@@H]1C[C@@H](C(=O)N[C@@H]([C@H]2O[C@H](SC)[C@H](O)[C@@H](O)[C@H]2O)[C@H](C)Cl)N(C)C1 [CLINDAMYCIN]
B [1]: 17 ug (g of abscess)-1
B [2]: 0.2 ug (g of abscess)-1
MIC [3]: < 0.03 µg/mL
MIC [4]: 0.05 µg/mL (≈ 0.118 µM)
A [5]: 26 ug (g of abscess)-1
A [6]: 22 ug (g of abscess)-1
MIC [7]: 0.2 µg/mL (≈ 0.471 µM)
B [8]: 3 ug (g of abscess)-1
MIC [9]: 0.05 µg/mL (≈ 0.118 µM)
MIC [10]: < 0.03 µg/mL
B [11]: 4 ug (g of abscess)-1
MIC [12]: > 25 µg/mL
B [13]: 12 ug (g of abscess)-1
MIC [14]: 0.1 µg/mL (≈ 0.235 µM)
MIC [15]: > 25 µg/mL
A [16]: 9 ug (g of abscess)-1
MIC [17]: 0.05 µg/mL (≈ 0.118 µM)
A [18]: 8 ug (g of abscess)-1
MIC [19]: 12.5 µg/mL (≈ 29.4 µM)
MIC [20]: < 0.012 µg/mL
A [21]: 16 ug (g of abscess)-1
MIC [22]: > 25 µg/mL
MIC [23]: < 0.03 µg/mL
MIC [24]: > 25 µg/mL
MIC [25]: > 25 µg/mL
MIC [26]: 0.2 µg/mL (≈ 0.471 µM)
B [27]: 23 ug (g of abscess)-1
MIC [28]: > 25 µg/mL
MIC [29]: < 0.012 µg/mL
A [30]: 3 ug (g of abscess)-1
MIC [31]: 0.05 µg/mL (≈ 0.118 µM)
A [32]: 13 ug (g of abscess)-1
B [33]: 17 ug (g of abscess)-1
A [34]: 21 ug (g of abscess)-1
MIC [35]: 0.1 µg/mL (≈ 0.235 µM)
B [36]: 1.4 ug (g of abscess)-1
MIC [37]: < 0.012 µg/mL
MIC [38]: 0.05 µg/mL (≈ 0.118 µM)
MIC [39]: 0.1 µg/mL (≈ 0.235 µM)
MIC [40]: > 25 µg/mL
MIC [41]: 0.05 µg/mL (≈ 0.118 µM)
MIC [42]: > 25 µg/mL
MIC [43]: < 0.012 µg/mL
MIC [44]: < 0.03 µg/mL
MIC [45]: < 0.012 µg/mL
